In ChEMBL document CHEMBL4145675, “2-Phenylquinoline S. aureus NorA Efflux Pump Inhibitors: Evaluation of the Importance of Methoxy Group Introduction” (J Med Chem, 2018):
pIC50: −log10 of the molar value. Converted amounts (≈) assume the structure as drawn. The source made the active and inactive calls. The calls are words filed in the database; no cut-off is given here.

How the values were obtained:
Staphylococcus aureus [1] = assay: Antimicrobial activity against Staphylococcus aureus SA-1199B expressing wild type norA and co-expressing GrlA A116E mutant by microdilution method; type: organism-based; conditions: in vivo
Outline: (§1)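 CLSI broth microdilution MIC of the compound alone. Strains: SA-K1902 (norA deleted), SA-K2378 (SA-K1902 carrying norA plus its promoter on multicopy plasmid pCU1), SA-1199B (norA overexpressing, GrlA A116E).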

[2] = biological target: T1, Quinolone resistance protein NorA (Staphylococcus aureus) (UniProt P0A0J7); assay: Inhibition of NorA in Staphylococcus aureus SA-1199B expressing GrlA A116E mutant assessed as minimal potentiating drug concentration causing 8 fold reduction in ciprofloxacin MIC by microdilution method based Checkerboard assay
T1 sequence (whole entry): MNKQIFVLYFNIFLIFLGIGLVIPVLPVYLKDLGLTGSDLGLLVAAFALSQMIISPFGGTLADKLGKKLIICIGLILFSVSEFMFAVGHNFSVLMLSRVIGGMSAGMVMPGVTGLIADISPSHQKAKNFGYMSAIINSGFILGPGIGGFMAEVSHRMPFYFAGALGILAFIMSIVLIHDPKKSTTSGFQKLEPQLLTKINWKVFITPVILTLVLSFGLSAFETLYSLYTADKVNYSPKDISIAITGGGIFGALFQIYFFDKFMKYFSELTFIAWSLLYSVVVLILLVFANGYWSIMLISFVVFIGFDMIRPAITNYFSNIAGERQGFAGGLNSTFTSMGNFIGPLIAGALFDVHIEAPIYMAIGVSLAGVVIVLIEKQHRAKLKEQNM

[3] = biological target: T1, Quinolone resistance protein NorA (Staphylococcus aureus); assay: Inhibition of NorA in Staphylococcus aureus SA-K2378 assessed as synergistic potentiation of ciprofloxacin-induced antimicrobial activity at 0.78 to 100 ug/ml by microdilution method based Checkerboard assay
Staphylococcus aureus [4] = assay: Synergistic potentiation of ciprofloxacin-induced antimicrobial activity against norA deleted Staphylococcus aureus SA-K1902 at 0.78 to 100 ug/ml by microdilution method based Checkerboard assay; type: functional, organism-based
Staphylococcus aureus [5] = assay: Antimicrobial activity against Staphylococcus aureus ATCC 25923 by microdilution method; type: organism-based; conditions: in vivo
Outline: (§2)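 Broth microdilution MIC per CLSI guidelines. ATCC 25923 is norA wild-type. SA-1199B overexpresses norA and carries an A116E GrlA substitution.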

Staphylococcus aureus [6] = assay: Antimicrobial activity against Staphylococcus aureus SA-1199B expressing wild type norA by microdilution method; type: organism-based; conditions: in vivo; outline: as §2
Staphylococcus aureus [7] = assay: Antimicrobial activity against NorA deficient Staphylococcus aureus SA-K1902 by microdilution method; type: organism-based; conditions: in vivo; outline: as §1
[8] = Cytotoxicity in human HepG2 cells assessed as reduction in cell viability incubated for 24 hrs by ATP bioluminescence assay; type: cell-based
Outline: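 Cells were grown to confluence overnight in RPMI 1640 with 10% heat-inactivated fetal calf serum, penicillin and streptomycin. Monolayers were exposed for 24 h at 37 °C to scalar concentrations (0-250 µg/mL). Viability was read by ATP bioluminescence, each concentration in triplicate. CC50 is the concentration reducing cell number by 50% versus untreated controls.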

Staphylococcus aureus [9] = assay: Antimicrobial activity against NorA overexpressing Staphylococcus aureus SA-K2378 by microdilution method; type: organism-based; conditions: in vivo; outline: as §1
[10] = biological target: T1, Quinolone resistance protein NorA (Staphylococcus aureus); assay: Inhibition of NorA in Staphylococcus aureus SA-1199B expressing GrlA A116E mutant assessed as reduction in EtBr efflux at 50 uM incubated for 5 mins by fluorescence based assay
Outline: (§3)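 Cells were grown overnight in cation-supplemented Mueller-Hinton broth at 35 °C and subcultured to OD600 0.7–0.8. They were loaded at OD600 0.8 with 25 µM EtBr plus 100 µM CCCP (final) for 20 min at room temperature. Cells were then resuspended in fresh broth with or without compound, 50 µM for the single-point screen or a concentration series for IC50. Fluorescence (ex 485/em 645 nm) was read for 5 min. Inhibition was calculated from the fluorescence decrease versus untreated cells. Biological triplicate, each run twice.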

[11] = biological target: Quinolone resistance protein NorA (Staphylococcus aureus, UniProt P0A0J7, A116E); assay: Inhibition of NorA in Staphylococcus aureus SA-1199B expressing GrlA A116E mutant assessed as reduction in EtBr efflux incubated for 5 mins by fluorescence based assay; outline: as §3
Staphylococcus aureus [12] = assay: Synergistic potentiation of ciprofloxacin-induced antimicrobial activity against wild type Staphylococcus aureus ATCC 25923 at 0.78 to 100 ug/ml by microdilution method based Checkerboard assay; type: functional, organism-based
Staphylococcus aureus [13] = assay: Synergistic potentiation of ciprofloxacin-induced antimicrobial activity against Staphylococcus aureus SA-1199 at 0.78 to 100 ug/ml by microdilution method based Checkerboard assay; type: functional, organism-based
[14] = biological target: T1, Quinolone resistance protein NorA (Staphylococcus aureus); assay: Inhibition of NorA in Staphylococcus aureus SA-1199B expressing GrlA A116E mutant assessed as synergistic potentiation of ciprofloxacin-induced antimicrobial activity at 0.78 to 100 ug/ml by microdilution method based Checkerboard assay
[15] = biological target: T1, Quinolone resistance protein NorA (Staphylococcus aureus); assay: Inhibition of NorA in Staphylococcus aureus SA-1199B expressing GrlA A116E mutant assessed as synergistic potentiation of ciprofloxacin-induced antimicrobial activity at 0.78 ug/ml by microdilution method based Checkerboard assay
[16] = biological target: T1, Quinolone resistance protein NorA (Staphylococcus aureus); assay: Inhibition of NorA in Staphylococcus aureus SA-K2378 assessed as synergistic potentiation of ciprofloxacin-induced antimicrobial activity at 0.78 ug/ml by microdilution method based Checkerboard assay
Staphylococcus aureus [17] = assay: Antimicrobial activity against mepA deficient Staphylococcus aureus SA-K2885 by microdilution method; type: organism-based; conditions: in vivo
Outline: (§4)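 CLSI broth microdilution MIC of the compound alone in norA-deleted strains. SA-K2885 carries empty pALC2073 and SA-K2886 carries pALC2073-mepA (xyl/tetO promoter). 0.05 µg/mL tetracycline was present throughout to induce.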

Staphylococcus aureus [18] = assay: Antimicrobial activity against mepA overexpressing Staphylococcus aureus SA-K2886 by microdilution method; type: organism-based; conditions: in vivo; outline: as §4

| SMILES | MIC (Staphylococcus aureus [1]) | Activity [2] | inhibition [3] | Activity (Staphylococcus aureus [4]) | MIC (Staphylococcus aureus [5]) | MIC (Staphylococcus aureus [6]) | MIC (Staphylococcus aureus [7]) | CC50 at 24 h [8] | MIC (Staphylococcus aureus [9]) | inhibition [10] | pIC50 [11] | synergistic potentiation of ciprofloxacin activity (Staphylococcus aureus [12]) | inhibition (Staphylococcus aureus [13]) | inhibition [14] | inhibition [15] | fold change (FC) [16] | MIC (Staphylococcus aureus [17]) | MIC (Staphylococcus aureus [18]) |
| --- | --- | --- | --- | --- | --- | --- | --- | --- | --- | --- | --- | --- | --- | --- | --- | --- | --- | --- |
| CCCOc1ccc(-c2cc(OCCN(CC)CC)c3ccccc3n2)cc1 | > 241 µM | 12.5 µg/mL | Active | inactive | 100 µg/mL (≈ 264 µM) | > 100 µg/mL | 50 µg/mL (≈ 132 µM) |  |  |  |  |  |  |  |  |  |  |  |
| O=C(O)c1cn(C2CC2)c2cc(N3CCNCC3)c(F)cc2c1=O [CIPROFLOXACIN] |  |  |  |  | 0.31 µg/mL (≈ 0.936 µM) | 0.63 µg/mL (≈ 1.9 µM) | 0.31 µg/mL (≈ 0.936 µM) | 139 µg/mL (≈ 418 µM) | 2.5 µg/mL (≈ 7.54 µM) |  |  |  |  |  |  |  |  |  |
| CCCOc1ccc(-c2cc(OCCN3CCc4cc(OC)c(OC)cc4C3)c3c(OC)cc(OC)cc3n2)cc1 | 179 µM (≈ 100 µg/mL) | < 100 µg/mL | Active | inactive | 100 µg/mL (≈ 179 µM) | 100 µg/mL (≈ 179 µM) |  |  |  | 86.5% | 5.80 | Active | Active | Active | Active |  |  |  |
| CCCOc1ccc(-c2cc(OCCN(CC)CC)c3cc(OC)ccc3n2)cc1 | 122 µM (≈ 49.8 µg/mL) | 6.25 µg/mL |  |  | 50 µg/mL (≈ 122 µM) | 50 µg/mL (≈ 122 µM) |  | 5 µg/mL (≈ 12.2 µM) |  | 99% | 5.33 | Active | Active | Active |  |  |  |  |
| CCCOc1ccc(-c2cc(OCCN(CC)CC)c3ccc(OC)cc3n2)cc1 | > 245 µM | 6.25 µg/mL | Active | inactive | 50 µg/mL (≈ 122 µM) | > 100 µg/mL | 25 µg/mL (≈ 61.2 µM) | 7.7 µg/mL (≈ 18.8 µM) |  | 100% | 5.33 | Active | Active | Active | Active | 16 |  |  |
| CCCOc1ccc(-c2cc(OCCN3CCc4cc(OC)c(OC)cc4C3)c3cc(OC)cc(OC)c3n2)cc1 | 45 µM (≈ 25.1 µg/mL) | 3.13 µg/mL | Active | inactive | 25 µg/mL (≈ 44.7 µM) | 25 µg/mL (≈ 44.7 µM) | 25 µg/mL (≈ 44.7 µM) |  |  | 86.7% | 5.42 | Active | Active | Active | Active | 8 |  |  |
| CC[n+]1c(-c2ccccc2)c2cc(N)ccc2c2ccc(N)cc21.[Br-] [HOMIDIUM BROMIDE] |  |  |  |  |  |  |  |  |  |  |  |  |  |  |  |  | 0.63 µg/mL | 25 µg/mL |
| COC(=O)[C@H]1[C@H]2C[C@@H]3c4[nH]c5cc(OC)ccc5c4CCN3C[C@H]2C[C@@H](OC(=O)c2cc(OC)c(OC)c(OC)c2)[C@@H]1OC [RESERPINE] | > 164 µM | > 100 µg/mL | Active | inactive | > 100 µg/mL | > 100 µg/mL | > 100 µg/mL |  |  |  |  |  |  |  |  |  |  |  |
| CCCOc1ccc(-c2cc(OCCN3CCCCC3)c3ccc(OC)cc3n2)cc1 | 238 µM (≈ 100 µg/mL) | 3.13 µg/mL |  |  | 50 µg/mL (≈ 119 µM) | > 100 µg/mL |  | 71.5 µg/mL (≈ 170 µM) |  | 100% | 5.40 | Active | Active | Active |  |  |  |  |
